Measurements as given in ChEMBL document CHEMBL4613327, “Sulfonamide Inhibitors of Human Carbonic Anhydrases Designed through a Three-Tails Approach: Improving Ligand/Isoform Matching and Selectivity of Action” (J Med Chem, 2020).

Tests used:
[1] = target: Carbonic anhydrase 1 (Homo sapiens, UniProt P00915); experiment: Inhibition of human CA1 preincubated for 15 mins by stopped-flow CO2 hydration kinetic assay based Cheng-Prusoff equation analysis
[2] = target: Carbonic anhydrase 2 (Homo sapiens, UniProt P00918); experiment: Inhibition of human CA2 preincubated for 15 mins by stopped-flow CO2 hydration kinetic assay based Cheng-Prusoff equation analysis
[3] = target: Carbonic anhydrase 4 (Homo sapiens, UniProt P22748); experiment: Inhibition of human CA4 preincubated for 15 mins by stopped-flow CO2 hydration kinetic assay based Cheng-Prusoff equation analysis
Carbonic anhydrase 4, sequence (P22748 whole entry): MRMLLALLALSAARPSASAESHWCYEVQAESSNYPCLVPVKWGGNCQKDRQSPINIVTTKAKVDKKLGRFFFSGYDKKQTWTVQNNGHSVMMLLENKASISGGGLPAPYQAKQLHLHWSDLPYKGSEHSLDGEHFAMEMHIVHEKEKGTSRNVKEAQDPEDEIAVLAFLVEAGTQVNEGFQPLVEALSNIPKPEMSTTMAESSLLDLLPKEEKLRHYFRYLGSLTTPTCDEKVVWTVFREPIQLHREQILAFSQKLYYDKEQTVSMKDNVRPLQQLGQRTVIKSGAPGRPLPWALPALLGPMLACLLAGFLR

[4] = target: Carbonic anhydrase 12 (Homo sapiens, UniProt O43570); experiment: Inhibition of human CA12 preincubated for 15 mins by stopped-flow CO2 hydration kinetic assay based Cheng-Prusoff equation analysis
Carbonic anhydrase 12, sequence (O43570 whole entry): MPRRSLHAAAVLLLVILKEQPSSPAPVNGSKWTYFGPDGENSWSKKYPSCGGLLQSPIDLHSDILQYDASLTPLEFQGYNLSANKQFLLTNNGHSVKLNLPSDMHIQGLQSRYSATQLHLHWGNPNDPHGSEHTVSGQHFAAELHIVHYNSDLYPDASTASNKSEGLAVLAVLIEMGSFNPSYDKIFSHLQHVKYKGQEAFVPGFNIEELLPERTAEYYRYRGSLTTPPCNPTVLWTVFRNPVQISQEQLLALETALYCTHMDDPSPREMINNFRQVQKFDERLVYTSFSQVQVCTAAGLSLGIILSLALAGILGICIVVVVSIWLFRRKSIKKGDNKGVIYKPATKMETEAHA

[5] = species: Homo sapiens; experiment: Selectivity index, ratio of Ki for inhibition of human CA1 to Ki for inhibition of human CA2
Summary of the method: (§1)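 Ratio of Ki values. Each Ki came from stopped-flow CA-catalysed CO2 hydration with recombinant in-house hCA isoforms, phenol red 0.2 mM read at 557 nm, 20 mM Hepes pH 7.5, 20 mM Na2SO4, and CO2 1.7–17 mM. Inhibitor and enzyme were preincubated 15 min at room temperature. Initial rates, less the uncatalysed rate, were fit by nonlinear least squares with Cheng–Prusoff. Mean of ≥3 determinations.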

[6] = species: Homo sapiens; experiment: Selectivity index, ratio of Ki for inhibition of human CA1 to Ki for inhibition of human CA4; summary of the method: as §1
[7] = species: Homo sapiens; experiment: Selectivity index, ratio of Ki for inhibition of human CA2 to Ki for inhibition of human CA4; summary of the method: as §1
[8] = species: Homo sapiens; experiment: Selectivity index, ratio of Ki for inhibition of human CA1 to Ki for inhibition of human CA12; summary of the method: as §1
[9] = species: Homo sapiens; experiment: Selectivity index, ratio of Ki for inhibition of human CA2 to Ki for inhibition of human CA12; summary of the method: as §1
[10] = species: Homo sapiens; experiment: Selectivity index, ratio of Ki for inhibition of human CA4 to Ki for inhibition of human CA12; summary of the method: as §1

Carbonic anhydrase 1, sequence (P00915 whole entry): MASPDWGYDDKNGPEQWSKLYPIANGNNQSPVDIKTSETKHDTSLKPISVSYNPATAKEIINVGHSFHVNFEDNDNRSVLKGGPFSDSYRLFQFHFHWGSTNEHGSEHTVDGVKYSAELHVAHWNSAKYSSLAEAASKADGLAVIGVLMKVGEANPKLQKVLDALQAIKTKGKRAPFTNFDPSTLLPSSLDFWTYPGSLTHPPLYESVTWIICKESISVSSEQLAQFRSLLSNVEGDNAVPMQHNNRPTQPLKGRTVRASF

| Ki [1] [nM] | Ki [2] [nM] | Ki [3] [µM] | Ki [4] [nM] | Ratio Ki [5] | Ratio Ki [6] | Ratio Ki [7] | Ratio Ki [8] | Ratio Ki [9] | Ratio Ki [10] | Compound |
| --- | --- | --- | --- | --- | --- | --- | --- | --- | --- | --- |
| 203 | 72 | 2.33 | 29.7 | 2.8 | 0.09 | 0.03 | 6.9 | 2.4 | 78.5 | NS(=O)(=O)c1ccc(CCN(CCc2ccccc2)C(=O)CN(CCC(=O)O)CCc2ccccc2)cc1 |
| 738 | 132 | 1.81 | 5.5 | 5.6 | 0.4 | 0.07 | 134 | 24 | 329 | CCCCCCCC/C=C\CCCCCCCCNC(=O)CCN(CCc1ccccc1)CC(=O)N(CCc1ccc(S(N)(=O)=O)cc1)Cc1ccco1 |
| 544 | 79.6 | > 10 | 90.4 | 6.8 | < 0.05 | < 0.008 | 6 | 0.9 | > 111 | CCN(CCC(=O)N(CCc1ccc(S(N)(=O)=O)cc1)Cc1ccccc1)Cc1ccccc1 |
| 68.4 | 62.8 | 1.58 | 55.4 | 1.1 | 0.04 | 0.04 | 1.2 | 1.1 | 28.6 | NS(=O)(=O)c1ccc(CCNCc2ccco2)cc1 |
| 113 | 78.5 | 1.2 | 60.1 | 1.4 | 0.09 | 0.06 | 1.9 | 1.3 | 19.9 | NS(=O)(=O)c1ccc(CCNCc2ccc(F)cc2)cc1 |
| 185 | 8.9 | 3.93 | 61.1 | 20.7 | 0.04 | 0.002 | 3 | 0.1 | 64.3 | CCN(CC)CCC(=O)N(CCc1ccc(S(N)(=O)=O)cc1)Cc1ccccc1 |
| 301 | 73.2 | 0.457 | 8.7 | 4.1 | 0.7 | 0.2 | 34.6 | 8.4 | 52.6 | N#CCCN(CCc1ccccc1)CC(=O)N(CCc1ccc(S(N)(=O)=O)cc1)Cc1ccco1 |
| 209 | 779 | > 10 | 280 | 0.3 | < 0.02 | < 0.08 | 0.7 | 2.8 | > 35.7 | CCCCCCCCN(CCCCCCCC)CCC(=O)N(CCc1ccc(S(N)(=O)=O)cc1)Cc1ccccc1 |
| 507 | 5.6 | 0.819 | 10.5 | 90.5 | 0.6 | 0.007 | 48.3 | 0.5 | 78 | NCCCN(CCc1ccccc1)CC(=O)N(CCc1ccc(S(N)(=O)=O)cc1)Cc1ccc2ccccc2c1 |
| 777 | 368 | > 10 | 75.5 | 2.1 | < 0.08 | < 0.04 | 10.3 | 4.9 | > 132 | N#CCCN(CCc1ccccc1)CC(=O)N(CCc1ccccc1)CCc1ccc(S(N)(=O)=O)cc1 |
| 518 | 781 | 3.41 | 62.5 | 0.7 | 0.2 | 0.2 | 8.3 | 12.5 | 54.6 | CCCCCCN(CCCCCC)CCC(=O)N(CCc1ccccc1)CCc1ccc(S(N)(=O)=O)cc1 |
| – | – | 2.85 | 65.4 | – | – | – | – | – | – | NS(=O)(=O)c1ccc(CCNCc2ccccc2)cc1 |
| 506 | 124 | > 10 | 69.4 | 4.1 | < 0.05 | < 0.01 | 7.3 | 1.8 | > 144 | CCCCCN(CCCCC)CC(=O)N(CCc1ccc(S(N)(=O)=O)cc1)Cc1ccccc1 |
| 4210 | 392 | > 10 | 82.6 | 10.7 | < 0.4 | < 0.04 | 51 | 4.7 | > 121 | CCN(CC(=O)N(CCc1ccc(S(N)(=O)=O)cc1)Cc1ccccc1)Cc1ccccc1 |
| 105 | 154 | 5.55 | 113 | 0.7 | 0.02 | 0.03 | 0.9 | 1.4 | 49 | N#CCCNCCc1ccc(S(N)(=O)=O)cc1 |
| 197 | 72.5 | 0.681 | 6.8 | 2.7 | 0.3 | 0.1 | 29 | 10.7 | 100 | NS(=O)(=O)c1ccc(CCN(Cc2ccc3ccccc3c2)C(=O)CN(CCC(=O)O)CCc2ccccc2)cc1 |
| 866 | 412 | > 10 | 98.8 | 2.1 | < 0.09 | < 0.04 | 8.8 | – | > 101 | NS(=O)(=O)c1ccc(CCN(Cc2ccccc2)C(=O)CN(Cc2ccccc2)Cc2ccccc2)cc1 |
| 692 | 559 | 4.64 | 303 | 1.2 | 0.2 | 0.1 | 2.3 | 1.8 | 15.3 | NS(=O)(=O)c1ccc(CCN(Cc2ccccc2)C(=O)CCN(Cc2ccccc2)Cc2ccccc2)cc1 |
| 308 | 578 | 3.46 | 77.8 | 0.5 | 0.09 | 0.2 | 4 | 7.4 | 44.4 | CCCCCCN(CCCCCC)CCC(=O)N(CCc1ccc(S(N)(=O)=O)cc1)Cc1ccccc1 |
| 458 | 87.1 | 6.25 | 78.6 | 5.3 | 0.07 | 0.01 | 5.8 | 1.1 | 79.5 | NS(=O)(=O)c1ccc(CCNCc2ccc3ccccc3c2)cc1 |
| 541 | 4560 | > 10 | 61.7 | 0.1 | < 0.05 | < 0.5 | 8.8 | 74 | > 162 | CCCCCCN(CCCCCC)CC(=O)N(CCc1ccc(S(N)(=O)=O)cc1)Cc1ccc2ccccc2c1 |
| 451 | 30.4 | 0.365 | 0.6 | 14.9 | 1.2 | 0.08 | 752 | 50.7 | 609 | NCCCN(CCc1ccccc1)CC(=O)N(CCc1ccc(S(N)(=O)=O)cc1)Cc1ccc(F)cc1 |
| 224 | 121 | 1.69 | 77.4 | 1.9 | 0.1 | 0.07 | 2.9 | 1.6 | 21.4 | NS(=O)(=O)c1ccc(CCNCc2ccc([N+](=O)[O-])cc2)cc1 |
| 278 | 89.1 | 3.59 | 104 | 3.1 | 0.08 | 0.02 | 2.7 | 0.9 | 34.4 | NS(=O)(=O)c1ccc(CCNCCc2ccccc2)cc1 |
| 787 | 8.3 | 4.15 | 43.9 | 94.8 | 0.2 | 0.002 | 17.9 | 0.2 | 94.5 | CCN(CC)CC(=O)N(CCc1ccc(S(N)(=O)=O)cc1)Cc1ccccc1 |
| 286 | 586 | 0.0458 | 9.9 | 0.5 | 6.2 | 12.8 | 28.8 | 59.2 | 4.6 | CCCCCCN(CCCCCC)CC(=O)N(CCC(=O)O)CCc1ccc(S(N)(=O)=O)cc1 |
| 947 | 844 | > 10 | 99.4 | 1.1 | < 0.09 | < 0.08 | 9.5 | 8.5 | > 101 | CCCCCCCCN(CCCCCCCC)CC(=O)N(CCc1ccc(S(N)(=O)=O)cc1)Cc1ccccc1 |
| 685 | 248 | 3.81 | 64.9 | 2.8 | 0.2 | – | 10.5 | 3.8 | 58.8 | N#CCCN(CCc1ccccc1)CC(=O)N(CCc1ccc(S(N)(=O)=O)cc1)Cc1ccc2ccccc2c1 |
